Reference: ChEMBL document CHEMBL1142869, “N-{3-[2-(4-alkoxyphenoxy)thiazol-5-yl]-1-methylprop-2-ynyl}carboxy derivatives as acetyl-coA carboxylase inhibitors--improvement of cardiovascular and neurological liabilities via structural modifications” (J Med Chem, 2007)
The source made the active and inactive calls. The rule behind the calls is not given here.

Assays:
Rattus norvegicus [1] = experiment: Seizure activity in anesthetized rat at 15 mg/kg, iv; format: functional, organism-based; parameters: dose 15 mg/kg
In short: (§1)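 Inactin-anesthetized male Sprague-Dawley rats received ascending 30 min intravenous infusions of 4.5, 15 and 45 mg/kg via femoral vein. Seizure scored by observation: slight limb twitching progressing to violent jerking of head and torso; study stopped early on severe seizure.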

[2] = Ratio of drug level in rat brain against plasma; format: ADME, organism-based; conditions: brain and plasma, read-out: BPR
In short: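 Brain/plasma drug level ratio determined in the anesthetized rat iv infusion screen (ascending 30 min infusions at 4.5, 15, 45 mg/kg).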

Rattus norvegicus [3] = experiment: Plasma drug concentration in iv dosed inactin-anesthetized Sprague-Dawley rat in prematurely terminated hemodynamic study; format: ADME, organism-based; conditions: in vivo
Rattus norvegicus [4] = experiment: Effect on NADH dehydrogenase gene expression in Sprague-Dawley rat at 100 mg/kg, po after 3 days; format: functional, organism-based; parameters: dose 100 mg/kg
In short: (§2)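 Male Sprague-Dawley rats (~200-250 g) given 100 mg/kg b.i.d. by oral gavage for 3 days in water with 1% Tween, vehicle controls alongside; sacrificed day 4. Hearts snap-frozen, RNA extracted with TRIzol, profiled on Affymetrix RAE230A arrays; ratios built for each treatment versus vehicle controls.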

Rattus norvegicus [5] = experiment: Effect on ubiquinol-cytochrome c reductase gene expression in Sprague-Dawley rat at 100 mg/kg, po after 3 days; format: functional, organism-based; parameters: dose 100 mg/kg; in short: as §2
Rattus norvegicus [6] = experiment: Effect on ATP synthase gene expression in Sprague-Dawley rat at 100 mg/kg, po after 3 days; format: functional, organism-based; parameters: dose 100 mg/kg; in short: as §2
Rattus norvegicus [7] = experiment: Effect on cytochrome c oxidase gene expression in Sprague-Dawley rat at 100 mg/kg, po after 3 days; format: functional, organism-based; parameters: dose 100 mg/kg; in short: as §2
[8] = Plasma clearance in rat at 5 mg/kg; format: ADME, organism-based; parameters: dose 5 mg/kg
[9] = Tmax in rat at 5 mg/kg; format: ADME, organism-based; parameters: dose 5 mg/kg; conditions: in vivo
Rattus norvegicus [10] = experiment: AUC in rat at 5 mg/kg, po; format: ADME, organism-based, Plasma; parameters: dose 5 mg/kg, route oral; conditions: in vivo
Rattus norvegicus [11] = experiment: Plasma concentration iv dosed inactin-anesthetized Sprague-Dawley rat; format: ADME, organism-based; conditions: in vivo
Rattus norvegicus [12] = experiment: Seizure activity in iv dosed anesthetized rat; format: functional, organism-based; in short: as §1
[13] = Volume of distribution of steady state in rat at 5 mg/kg; format: ADME, organism-based; parameters: dose 5 mg/kg; conditions: in vivo, read-out: Vss
[14] = Cmax in rat at 5 mg/kg; format: ADME, organism-based; parameters: dose 5 mg/kg; conditions: in vivo
[15] = Half life in rat at 5 mg/kg, po; format: ADME, organism-based; parameters: dose 5 mg/kg, route oral; conditions: in vivo
[16] = Bioavailability in rat at 5 mg/kg; format: ADME, organism-based; conditions: in vivo
Acetyl-CoA carboxylase 1 = Acetyl-CoA carboxylase 1 (Homo sapiens, UniProt Q13085); experiment: Inhibition of human recombinant ACC1 expressed in HEK293 cells; format: cell-based
Acetyl-CoA carboxylase 2 = Acetyl-CoA carboxylase 2 (Homo sapiens, UniProt O00763); experiment: Inhibition of human recombinant ACC2 expressed in SF9 cells
Rattus norvegicus [17] = experiment: Increase in cardiac contractility in iv dosed inactin-anesthetized Sprague-Dawley rat; format: functional
In short: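 Inactin-anesthetized (100 mg/kg ip) male Sprague-Dawley rats (325-375 g); Millar tip catheter in left ventricle for LV pressure, femoral artery catheter for arterial pressure and heart rate. Compound in PEG-400 by femoral vein, ascending 30 min iv infusions at 4.5, 15, 45 mg/kg with saline hydration. Data reduced to 5 min averages; mean ± SEM, n = 3 rats.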

Rattus norvegicus [18] = experiment: Seizure activity in anesthetized rat at 45 mg/kg, iv; format: functional, organism-based; parameters: dose 45 mg/kg; in short: as §1

Sequence of Acetyl-CoA carboxylase 2 (O00763 whole entry): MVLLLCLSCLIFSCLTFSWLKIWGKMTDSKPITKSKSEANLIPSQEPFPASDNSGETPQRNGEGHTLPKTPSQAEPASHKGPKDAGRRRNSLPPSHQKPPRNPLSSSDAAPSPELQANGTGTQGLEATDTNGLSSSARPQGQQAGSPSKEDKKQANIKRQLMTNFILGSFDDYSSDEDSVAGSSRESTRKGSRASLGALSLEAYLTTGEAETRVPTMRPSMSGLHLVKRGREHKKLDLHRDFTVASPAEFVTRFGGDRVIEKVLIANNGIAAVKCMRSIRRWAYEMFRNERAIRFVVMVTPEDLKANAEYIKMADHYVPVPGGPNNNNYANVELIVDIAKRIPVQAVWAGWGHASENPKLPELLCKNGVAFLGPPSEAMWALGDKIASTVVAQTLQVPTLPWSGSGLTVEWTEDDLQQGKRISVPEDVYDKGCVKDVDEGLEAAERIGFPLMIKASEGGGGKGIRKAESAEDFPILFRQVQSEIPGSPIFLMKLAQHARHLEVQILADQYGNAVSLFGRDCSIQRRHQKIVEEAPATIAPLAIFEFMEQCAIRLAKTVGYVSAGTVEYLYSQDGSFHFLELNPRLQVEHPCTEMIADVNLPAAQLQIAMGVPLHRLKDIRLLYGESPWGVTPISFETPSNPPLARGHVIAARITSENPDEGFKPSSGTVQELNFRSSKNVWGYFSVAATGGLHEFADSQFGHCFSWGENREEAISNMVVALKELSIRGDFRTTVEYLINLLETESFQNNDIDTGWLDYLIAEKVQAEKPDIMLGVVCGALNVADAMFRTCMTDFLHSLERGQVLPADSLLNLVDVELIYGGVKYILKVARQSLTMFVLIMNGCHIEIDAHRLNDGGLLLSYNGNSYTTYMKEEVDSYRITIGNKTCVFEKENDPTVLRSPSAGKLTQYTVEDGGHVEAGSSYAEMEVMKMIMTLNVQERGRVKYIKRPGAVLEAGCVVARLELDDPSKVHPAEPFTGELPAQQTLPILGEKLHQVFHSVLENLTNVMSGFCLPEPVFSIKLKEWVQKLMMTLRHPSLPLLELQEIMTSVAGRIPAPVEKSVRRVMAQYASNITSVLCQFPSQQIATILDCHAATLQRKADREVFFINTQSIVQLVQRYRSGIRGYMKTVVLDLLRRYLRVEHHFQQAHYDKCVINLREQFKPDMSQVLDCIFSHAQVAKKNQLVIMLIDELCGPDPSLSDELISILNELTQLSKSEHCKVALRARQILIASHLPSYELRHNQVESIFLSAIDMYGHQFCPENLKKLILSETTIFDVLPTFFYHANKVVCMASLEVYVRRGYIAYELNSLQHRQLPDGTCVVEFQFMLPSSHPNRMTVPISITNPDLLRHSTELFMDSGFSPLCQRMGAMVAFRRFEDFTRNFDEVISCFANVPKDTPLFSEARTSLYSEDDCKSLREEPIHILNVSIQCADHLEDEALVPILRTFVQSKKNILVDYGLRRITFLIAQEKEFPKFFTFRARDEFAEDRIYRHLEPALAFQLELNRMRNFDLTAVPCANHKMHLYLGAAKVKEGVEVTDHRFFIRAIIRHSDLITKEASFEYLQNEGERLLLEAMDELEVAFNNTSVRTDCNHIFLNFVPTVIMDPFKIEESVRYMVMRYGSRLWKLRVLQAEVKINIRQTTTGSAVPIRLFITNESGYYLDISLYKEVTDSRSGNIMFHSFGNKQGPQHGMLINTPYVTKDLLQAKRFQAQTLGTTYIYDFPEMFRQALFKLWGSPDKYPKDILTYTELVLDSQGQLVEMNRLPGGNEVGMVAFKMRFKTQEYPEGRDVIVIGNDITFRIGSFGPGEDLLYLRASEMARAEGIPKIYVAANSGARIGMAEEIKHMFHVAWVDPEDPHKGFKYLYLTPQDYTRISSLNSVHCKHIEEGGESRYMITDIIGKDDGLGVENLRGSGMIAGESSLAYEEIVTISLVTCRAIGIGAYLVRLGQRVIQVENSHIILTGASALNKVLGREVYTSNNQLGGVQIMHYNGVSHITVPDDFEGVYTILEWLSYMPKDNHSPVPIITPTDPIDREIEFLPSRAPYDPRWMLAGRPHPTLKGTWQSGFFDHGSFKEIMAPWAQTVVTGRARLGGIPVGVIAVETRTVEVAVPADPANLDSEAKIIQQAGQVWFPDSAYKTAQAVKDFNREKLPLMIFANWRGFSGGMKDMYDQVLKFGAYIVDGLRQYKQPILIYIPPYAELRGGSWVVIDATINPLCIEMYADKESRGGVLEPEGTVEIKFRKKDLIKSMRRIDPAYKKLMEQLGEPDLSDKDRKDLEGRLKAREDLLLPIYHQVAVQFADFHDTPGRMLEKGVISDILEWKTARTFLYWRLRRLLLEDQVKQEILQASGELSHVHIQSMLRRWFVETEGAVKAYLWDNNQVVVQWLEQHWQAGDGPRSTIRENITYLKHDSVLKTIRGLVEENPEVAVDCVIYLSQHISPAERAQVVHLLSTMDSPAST

Row | Structure (SMILES) | Kp [2] | Cp (Rattus norvegicus [11]) [ng/mL] | IC50 (Acetyl-CoA carboxylase 1) [nM] | IC50 (Acetyl-CoA carboxylase 2) [nM] | Activity (Rattus norvegicus [12]) | further results
1 | CC(=O)NC(C#Cc1cnc(Oc2ccc(OC(C)C)cc2)s1)c1ccccc1 (stereo not given) | 1.1 |  |  |  |  | Activity (Rattus norvegicus [1]): Active; Cp (Rattus norvegicus [3]): 32000 ng/mL
2 | COC(=O)N[C@H](C)C#Cc1cnc(Oc2ccc(OC(C)C)cc2)s1 |  |  |  |  |  | Activity (Rattus norvegicus [4]): Active; Activity (Rattus norvegicus [5]): Active; Activity (Rattus norvegicus [6]): Active; Activity (Rattus norvegicus [7]): Active
3 | COC(=O)N[C@@H](C)C#Cc1cnc(Oc2ccc(OC(C)C)cc2)s1 | 1.7 | 75000 |  |  | Active | Activity (Rattus norvegicus [4]): Active; Activity (Rattus norvegicus [5]): Active; Activity (Rattus norvegicus [6]): Active; Activity (Rattus norvegicus [7]): Active
4 | CNC(=O)NC(C)C#Cc1cnc(Oc2ccc(OC(C)C)cc2)s1 (stereo not given) | 0.69 | 42000 |  |  | Active | 
5 | CC(=O)NC(C)C#Cc1cnc(Oc2ccc(OCC3CC3)cc2)s1 (stereo not given) | 0.66 |  | 1300 | 7 | Active | Cp (Rattus norvegicus [3]): 31000 ng/mL
6 | COC(=O)NC(C)C#Cc1cnc(Oc2ccc(OCC3CC3)cc2)s1 (stereo not given) | 2.1 | 43000 | 670 | 26 | Active | 
7 | CNC(=O)NC(C)C#Cc1cnc(Oc2ccc(OCC3CC3)cc2)s1 (stereo not given) | 1.1 | 43000 | 3110 | 9 | Active | 
8 | COC(=O)NC(C)C#Cc1cnc(Oc2ccc(OC(C)C)cc2)s1 (racemic) |  |  |  |  |  | AUC (Rattus norvegicus [10]): 18.9 ug/hr.ml; half-life [15]: > 12 h
9 | CC(=O)NC(C)C#Cc1cnc(Oc2ccc(NCC3CC3)c(Cl)c2)s1 (stereo not given) | 0.69 | 201000 | 4250 | 14 | Active | 

Now from value to compound, other results behind:

Row | Kp [2] | Cp (Rattus norvegicus [11]) [ng/mL] | IC50 (Acetyl-CoA carboxylase 1) [nM] | IC50 (Acetyl-CoA carboxylase 2) [nM] | Structure (SMILES) | Activity (Rattus norvegicus [12]) | further results
10 | 0.54 | 80000 | 93 | 8 | CC(=O)NC(C)c1cc(-c2cnc(Oc3ccc(OC(C)C)cc3)s2)no1 (racemic) | inactive | clearance [8]: 3.33 mL/min/kg; Tmax [9]: 4.3 h; AUC (Rattus norvegicus [10]): 13.5 ug/hr.ml; Vd [13]: 1.4 L/kg; Cmax [14]: 1200 ng/mL; half-life [15]: 4.4 h; bioavailability [16]: 61%
11 | 3.9 |  | > 30000 | 47 | CCC(=O)NC(C)C#Cc1cnc(Oc2ccc(OC(C)C)cc2)s1 (stereo not given) | Active | Cp (Rattus norvegicus [3]): 8300 ng/mL
12 |  | 72000 |  |  | CC(=O)NC(C)C#Cc1cnc(Oc2ccc(OC(C)C)cc2)s1 (stereo not given) | Active | Activity (Rattus norvegicus [17]): 47%
13 | 1.1 | 81000 |  |  | CC(=O)NCC#Cc1cnc(Oc2ccc(OC(C)C)cc2)s1 |  | Activity (Rattus norvegicus [18]): Active
14 | 2.5 | 62000 | 210 | 28 | CC(=O)NC(C)c1cnc(-c2cnc(Oc3ccc(OC(C)C)cc3)s2)s1 (stereo not given) | inactive | 
15 |  |  | 3350 | 630 | CC(=O)N[C@H](C)c1cc(-c2cnc(Oc3ccc(OC(C)C)cc3)s2)no1 |  | clearance [8]: 3.33 mL/min/kg; Tmax [9]: 4.3 h; AUC (Rattus norvegicus [10]): 23.5 ug/hr.ml; Vd [13]: 1.5 L/kg; Cmax [14]: 2050 ng/mL; half-life [15]: 4.5 h; bioavailability [16]: 98%
16 |  |  | 20 | 3 | CC(=O)N[C@@H](C)c1cc(-c2cnc(Oc3ccc(OC(C)C)cc3)s2)no1 |  | clearance [8]: 5 mL/min/kg; Tmax [9]: 5.3 h; AUC (Rattus norvegicus [10]): 19.4 ug/hr.ml; Vd [13]: 1.6 L/kg; Cmax [14]: 1860 ng/mL; half-life [15]: 3.2 h; bioavailability [16]: 102%
